Calls of active or inactive are those of the source. The calls are words filed in the database; no cut-off is given here.
What was measured:
[1] = target: T1, Microtubule-associated protein tau (Homo sapiens, UniProt P10636); assay: Inhibition of human full length recombinant tau-441 expressed in Escherichia coli assessed as inhibition of heparin-induced protein aggregation by measuring reduction in fluorescence intensity incubated for 72 hrs by Proteo-stat fluorescence aggregation assay
[2] = target: T1, Microtubule-associated protein tau; assay: Inhibition of human full length recombinant tau-441 expressed in Escherichia coli assessed as inhibition of heparin-induced protein aggregation by measuring reduction in fluorescence intensity at 5 to 120 uM incubated for 72 hrs by Proteo-stat fluorescence aggregation assay; settings: dose microM 5-120, time 72.0 hrs
How it was run: (§1)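 Recombinant full-length tau441 (19.8 μM final, 909 μg/mL) is aggregated with heparin (4.95 μM final) in pH 6.8 tau buffer (MES, EGTA, NaCl) for 72 h at 37 °C. Compounds are dissolved in DMSO and added at 5, 40, 120 or 250 μM final. A 10 μL aliquot is mixed 10:1 v/v with Proteostat reagent and read at ex 550/em 600 nm. Triplicates. IC50 comes from a sigmoidal dose-response fit.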

[3] = target: T1, Microtubule-associated protein tau; assay: Displacement of Bis-ANS from solvent exposed hydrophobic site of non-aggregated human full length recombinant tau-441 expressed in Escherichia coli assessed as reduction in fluorescence intensity at 120 uM incubated for 72 hrs by Bis-ANS fluorescence assay
How it was run: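 Competition control: non-aggregated tau441 (909 μg/mL) is held with compound and without heparin for 72 h at 37 °C. It is then mixed with Bis-ANS (100 μM final) for 60 min at room temperature. Fluorescence is read at 25 °C, ex 350 nm, emission 400–600 nm, and loss of 510 nm signal is taken as Bis-ANS displacement from tau hydrophobic sites.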

[4] = target: T1, Microtubule-associated protein tau; assay: Inhibition of human full length recombinant tau-441 expressed in Escherichia coli assessed as inhibition of heparin-induced beta-sheet formation and protein aggregation by measuring fluorescence intensity at 120 uM incubated for 72 hrs by Proteo-stat fluorescence aggregation assay; how it was run: as §1
[5] = target: T1, Microtubule-associated protein tau; assay: Inhibition of human full length recombinant tau-441 expressed in Escherichia coli assessed as inhibition of heparin-induced protein aggregation by measuring reduction in fibrillization by measuring reduction in short and long filaments and fibrillar network formation at 120 uM incubated for 72 hrs by transmission electron microscopy
[6] = target: T1, Microtubule-associated protein tau; assay: Inhibition of human full length recombinant tau-441 expressed in Escherichia coli assessed as inhibition of heparin-induced protein aggregation by measuring fluorescence intensity at 120 uM incubated for 72 hrs by Bis-ANS fluorescence assay
How it was run: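 Tau441 (19.8 μM) with heparin (4.95 μM) and compound (120 μM) in DMSO/tau buffer pH 6.8 is aged 72 h at 37 °C. A 10 μL aliquot gets Bis-ANS (100 μM final, from stock in 20 mM Tris pH 7.4) for 60 min at room temperature. Emission is scanned 400–600 nm at 25 °C (ex 350 nm) and the 510 nm intensity is taken. Triplicate measurements.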

[7] = Inhibition of N-terminal His6-tagged human tau K18deltaK280 mutant assessed as inhibition of protein aggregation

T1 sequence (P10636 whole entry): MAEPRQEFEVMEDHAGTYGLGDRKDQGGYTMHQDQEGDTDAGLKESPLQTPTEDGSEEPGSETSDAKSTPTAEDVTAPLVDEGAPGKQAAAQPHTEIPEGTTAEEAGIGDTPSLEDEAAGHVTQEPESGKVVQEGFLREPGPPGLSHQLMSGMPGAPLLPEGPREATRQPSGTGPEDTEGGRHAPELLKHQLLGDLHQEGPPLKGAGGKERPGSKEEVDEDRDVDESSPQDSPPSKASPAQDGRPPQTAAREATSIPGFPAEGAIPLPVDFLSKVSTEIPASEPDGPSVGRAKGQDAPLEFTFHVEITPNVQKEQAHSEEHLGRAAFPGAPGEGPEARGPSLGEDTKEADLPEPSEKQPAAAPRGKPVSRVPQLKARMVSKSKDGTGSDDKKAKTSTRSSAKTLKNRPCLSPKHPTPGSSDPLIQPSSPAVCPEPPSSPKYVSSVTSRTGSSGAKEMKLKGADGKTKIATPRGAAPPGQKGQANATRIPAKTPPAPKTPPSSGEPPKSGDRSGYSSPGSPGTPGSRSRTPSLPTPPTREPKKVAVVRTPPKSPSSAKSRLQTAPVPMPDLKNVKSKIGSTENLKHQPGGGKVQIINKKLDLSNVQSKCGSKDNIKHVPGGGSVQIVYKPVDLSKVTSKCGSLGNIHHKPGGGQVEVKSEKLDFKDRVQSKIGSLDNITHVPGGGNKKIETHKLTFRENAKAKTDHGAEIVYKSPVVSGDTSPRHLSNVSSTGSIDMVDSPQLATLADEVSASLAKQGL

| SMILES | IC50 ([1]; read-out: IC50) [µM] | inhibition [2] | inhibition [3] | Activity [4] [a.u.] | inhibition [5] | Activity [6] [a.u.] | IC50 [1] | inhibition [6] | IC50 [7] [µM] |
| --- | --- | --- | --- | --- | --- | --- | --- | --- | --- |
| CCCN(CCN1CCN(c2ccc(-c3ccc(O)c(O)c3)cc2)CC1)[C@H]1CCc2c(O)cccc2C1 | 25 | Active | Active | 1000 | Active | 1500 | – | – | – |
| CCCN(CCN1CCN(c2ccc(-c3ccc(O)c(O)c3)cc2)CC1)[C@H]1CCc2nc(N)sc2C1 | 21 | Active | Active | 1000 | Active | 1000 | – | – | – |
| CN(C)c1ccc2nc3ccc(=[N+](C)C)cc-3sc2c1 | – | Active | 95% | 1000 | Active | 400 | – | – | – |
| CCCN(CCN1CCN(c2ccc3[nH]c4ccccc4c3c2)CC1)[C@H]1CCc2nc(N)sc2C1 | – | inactive | inactive | 7000 | inactive | – | Not Active | inactive | – |
| CCCN(CCN1CCN(c2ccc(-c3ccccc3)cc2)CC1)[C@H]1CCc2nc(N)sc2C1 | – | inactive | inactive | 9000 | inactive | – | Not Active | inactive | – |
| O=C(O[C@@H]1Cc2c(O)cc(O)cc2O[C@@H]1c1cc(O)c(O)c(O)c1)c1cc(O)c(O)c(O)c1 [EPIGALOCATECHIN GALLATE] | – | – | – | – | – | – | – | – | > 200 |
